Source: ChEMBL document CHEMBL2331542, “Synthesis and in vitro antibacterial activity of quinolone/naphthyridone derivatives containing 3-alkoxyimino-4-(methyl)aminopiperidine scaffolds” (2013)
In brackets after ≈: the same amount, converted by molar mass.

Legend:
Type in all cases: functional
Escherichia coli [1] = test: Antibacterial activity against extended-spectrum beta-lactamase-producing Escherichia coli isolate 12-4
In short: (§1)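 MIC determined in vitro by a standard technique and defined as the lowest compound concentration giving complete inhibition of bacterial growth. The Gram-positive and Gram-negative panels were tested alongside gemifloxacin, levofloxacin and ciprofloxacin reference drugs.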

Escherichia coli [2] = test: Antibacterial activity against extended-spectrum beta-lactamase-producing Escherichia coli isolate 12-2; in short: as §1
Escherichia coli [3] = test: Antibacterial activity against extended-spectrum beta-lactamase-producing Escherichia coli isolate 12-1; in short: as §1
Escherichia coli [4] = test: Antibacterial activity against Escherichia coli isolate 12-5; in short: as §1
Escherichia coli [5] = test: Antibacterial activity against Escherichia coli isolate 12-4; in short: as §1
Escherichia coli [6] = test: Antibacterial activity against Escherichia coli isolate 12-1; in short: as §1
Escherichia coli [7] = test: Antibacterial activity against Escherichia coli ATCC 25922; in short: as §1
Streptococcus pneumoniae [8] = test: Antibacterial activity against Streptococcus pneumoniae isolate 12-5; in short: as §1
Streptococcus pneumoniae [9] = test: Antibacterial activity against Streptococcus pneumoniae isolate 12-2; in short: as §1
[10] = system: Staphylococcus epidermidis; test: Antibacterial activity against methicillin-resistant Staphylococcus epidermidis isolate 12-35
In short: (§2)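 MIC determined in vitro by standard techniques, defined as the lowest compound concentration giving complete inhibition of bacterial growth. Gemifloxacin, levofloxacin and ciprofloxacin were tested alongside as reference drugs.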

[11] = system: Staphylococcus epidermidis; test: Antibacterial activity against methicillin-resistant Staphylococcus epidermidis isolate 12-33; in short: as §2
[12] = system: Staphylococcus epidermidis; test: Antibacterial activity against methicillin-resistant Staphylococcus epidermidis isolate 12-5; in short: as §2
[13] = system: Staphylococcus epidermidis; test: Antibacterial activity against methicillin-sensitive Staphylococcus epidermidis isolate 12-3; in short: as §1
[14] = system: Staphylococcus epidermidis; test: Antibacterial activity against methicillin-sensitive Staphylococcus epidermidis isolate 12-2; in short: as §1
[15] = system: Staphylococcus epidermidis; test: Antibacterial activity against methicillin-sensitive Staphylococcus epidermidis isolate 12-1; in short: as §1
Staphylococcus aureus [16] = test: Antibacterial activity against methicillin-resistant Staphylococcus aureus isolate 12-15; in short: as §2
Staphylococcus aureus [17] = test: Antibacterial activity against methicillin-resistant Staphylococcus aureus isolate 12-13; in short: as §2
Staphylococcus aureus [18] = test: Antibacterial activity against methicillin-resistant Staphylococcus aureus isolate 12-3; in short: as §2
Staphylococcus aureus [19] = test: Antibacterial activity against methicillin-sensitive Staphylococcus aureus isolate 12-10; in short: as §1
Staphylococcus aureus [20] = test: Antibacterial activity against methicillin-sensitive Staphylococcus aureus isolate 12-7; in short: as §1
Staphylococcus aureus [21] = test: Antibacterial activity against methicillin-sensitive Staphylococcus aureus isolate 12-6; in short: as §1
Staphylococcus aureus [22] = test: Antibacterial activity against Staphylococcus aureus […]; in short: as §1
Pseudomonas aeruginosa [23] = test: Antibacterial activity against Pseudomonas aeruginosa isolate 12-2; in short: as §1
Pseudomonas aeruginosa [24] = test: Antibacterial activity against Pseudomonas aeruginosa isolate 12-1; in short: as §1
Pseudomonas aeruginosa [25] = test: Antibacterial activity against Pseudomonas aeruginosa ATCC 27853; in short: as §1
Klebsiella pneumoniae [26] = test: Antibacterial activity against extended-spectrum beta-lactamase-producing Klebsiella pneumoniae isolate 12-4; in short: as §1
Klebsiella pneumoniae [27] = test: Antibacterial activity against extended-spectrum beta-lactamase-producing Klebsiella pneumoniae isolate 12-2; in short: as §1
Klebsiella pneumoniae [28] = test: Antibacterial activity against extended-spectrum beta-lactamase-producing Klebsiella pneumoniae isolate 12-1; in short: as §1
Klebsiella pneumoniae [29] = test: Antibacterial activity against Klebsiella pneumoniae isolate 12-4; in short: as §1
Klebsiella pneumoniae [30] = test: Antibacterial activity against Klebsiella pneumoniae isolate 12-2; in short: as §1
Klebsiella pneumoniae [31] = test: Antibacterial activity against Klebsiella pneumoniae isolate 12-1; in short: as §1

SMILES | MIC (Escherichia coli [1]) [µg/mL] | MIC (Escherichia coli [2]) [µg/mL] | MIC (Escherichia coli [3]) [µg/mL] | MIC (Escherichia coli [4]) [µg/mL] | MIC (Escherichia coli [5]) [µg/mL] | MIC (Escherichia coli [6]) [µg/mL] | MIC (Escherichia coli [7]) [µg/mL] | MIC (Streptococcus pneumoniae [8]) [µg/mL] | MIC (Streptococcus pneumoniae [9]) [µg/mL] | MIC [10] [µg/mL] | MIC [11] [µg/mL] | MIC [12] [µg/mL] | MIC [13] [µg/mL] | MIC [14] [µg/mL] | MIC [15] [µg/mL] | MIC (Staphylococcus aureus [16]) [µg/mL] | MIC (Staphylococcus aureus [17]) [µg/mL] | MIC (Staphylococcus aureus [18]) [µg/mL] | MIC (Staphylococcus aureus [19]) [µg/mL] | MIC (Staphylococcus aureus [20]) [µg/mL] | also measured
CNC1CCN(c2ccc3c(=O)c(C(=O)O)cn(C4CC4)c3n2)C/C1=N\OC (stereo not drawn) | 64 (≈ 166 µM) | 128 (≈ 332 µM) | > 128 | > 128 | > 128 | 64 (≈ 166 µM) | 0.5 (≈ 1.3 µM) | 4 (≈ 10.4 µM) | 4 (≈ 10.4 µM) | 2 (≈ 5.19 µM) | 4 (≈ 10.4 µM) | 2 (≈ 5.19 µM) | 8 (≈ 20.8 µM) | 16 (≈ 41.5 µM) | 8 (≈ 20.8 µM) | 4 (≈ 10.4 µM) | 4 (≈ 10.4 µM) | 4 (≈ 10.4 µM) | 2 (≈ 5.19 µM) | 4 (≈ 10.4 µM) | MIC (Staphylococcus aureus [21]): 2 µg/mL (≈ 5.19 µM); MIC (Staphylococcus aureus [22]): 0.5 µg/mL (≈ 1.3 µM); MIC (Pseudomonas aeruginosa [23]): 8 µg/mL (≈ 20.8 µM); MIC (Pseudomonas aeruginosa [24]): 16 µg/mL (≈ 41.5 µM); MIC (Pseudomonas aeruginosa [25]): 8 µg/mL (≈ 20.8 µM); MIC (Klebsiella pneumoniae [26]): 2 µg/mL (≈ 5.19 µM); MIC (Klebsiella pneumoniae [27]): > 128 µg/mL; MIC (Klebsiella pneumoniae [28]): 128 µg/mL (≈ 332 µM); MIC (Klebsiella pneumoniae [29]): 2 µg/mL (≈ 5.19 µM); MIC (Klebsiella pneumoniae [30]): 2 µg/mL (≈ 5.19 µM); MIC (Klebsiella pneumoniae [31]): 2 µg/mL (≈ 5.19 µM)
CO/N=C1\CN(c2nc3c(cc2F)c(=O)c(C(=O)O)cn3C2CC2)CCC1N (stereo not drawn) | 32 (≈ 82.2 µM) | 64 (≈ 164 µM) | > 128 | > 128 | > 128 | 2 (≈ 5.14 µM) | 32 (≈ 82.2 µM) | 4 (≈ 10.3 µM) | 0.25 (≈ 0.642 µM) | 2 (≈ 5.14 µM) | 4 (≈ 10.3 µM) | 2 (≈ 5.14 µM) | 0.5 (≈ 1.28 µM) | 2 (≈ 5.14 µM) | 0.5 (≈ 1.28 µM) | 0.25 (≈ 0.642 µM) | 0.25 (≈ 0.642 µM) | 0.25 (≈ 0.642 µM) | 2 (≈ 5.14 µM) | 32 (≈ 82.2 µM) | MIC (Staphylococcus aureus [21]): 0.25 µg/mL (≈ 0.642 µM); MIC (Staphylococcus aureus [22]): 0.25 µg/mL (≈ 0.642 µM); MIC (Pseudomonas aeruginosa [23]): 8 µg/mL (≈ 20.5 µM); MIC (Pseudomonas aeruginosa [24]): 8 µg/mL (≈ 20.5 µM); MIC (Pseudomonas aeruginosa [25]): 32 µg/mL (≈ 82.2 µM); MIC (Klebsiella pneumoniae [26]): > 128 µg/mL; MIC (Klebsiella pneumoniae [27]): 8 µg/mL (≈ 20.5 µM); MIC (Klebsiella pneumoniae [28]): 8 µg/mL (≈ 20.5 µM); MIC (Klebsiella pneumoniae [29]): 0.125 µg/mL (≈ 0.321 µM); MIC (Klebsiella pneumoniae [30]): 0.25 µg/mL (≈ 0.642 µM); MIC (Klebsiella pneumoniae [31]): 0.25 µg/mL (≈ 0.642 µM)
CNC1CCN(c2c(F)cc3c(=O)c(C(=O)O)cn(C4CC4)c3c2OC)C/C1=N\OC (stereo not drawn) | 32 (≈ 74 µM) | > 128 | > 128 | 128 (≈ 296 µM) | > 128 | 4 (≈ 9.25 µM) | 0.125 (≈ 0.289 µM) | 0.125 (≈ 0.289 µM) | 0.125 (≈ 0.289 µM) | 0.06 (≈ 0.139 µM) | 0.125 (≈ 0.289 µM) | 0.06 (≈ 0.139 µM) | 0.25 (≈ 0.578 µM) | 0.5 (≈ 1.16 µM) | 0.25 (≈ 0.578 µM) | 0.25 (≈ 0.578 µM) | 0.25 (≈ 0.578 µM) | 0.25 (≈ 0.578 µM) | 0.06 (≈ 0.139 µM) | 0.125 (≈ 0.289 µM) | MIC (Staphylococcus aureus [21]): 0.06 µg/mL (≈ 0.139 µM); MIC (Staphylococcus aureus [22]): 0.25 µg/mL (≈ 0.578 µM); MIC (Pseudomonas aeruginosa [23]): 16 µg/mL (≈ 37 µM); MIC (Pseudomonas aeruginosa [24]): 16 µg/mL (≈ 37 µM); MIC (Pseudomonas aeruginosa [25]): 8 µg/mL (≈ 18.5 µM); MIC (Klebsiella pneumoniae [26]): 0.5 µg/mL (≈ 1.16 µM); MIC (Klebsiella pneumoniae [27]): 16 µg/mL (≈ 37 µM); MIC (Klebsiella pneumoniae [28]): 16 µg/mL (≈ 37 µM); MIC (Klebsiella pneumoniae [29]): 0.5 µg/mL (≈ 1.16 µM); MIC (Klebsiella pneumoniae [30]): 2 µg/mL (≈ 4.62 µM); MIC (Klebsiella pneumoniae [31]): 1 µg/mL (≈ 2.31 µM)
